Active and inactive are the calls of the source. The calls are words filed in the database; no cut-off is given here.
Columns and labels:
MDCK [1] = assay: Cytotoxicity against MDCK cells expressing carbonic anhydrase 9 assessed as reduction in cell viability preincubated for 2 hrs followed by 72 hrs incubation under normoxic condition by Alamar blue assay; format: functional, cell-based; details: Canis lupus familiaris
Outline: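 CAIX-overexpressing or scrambled-vector MDCK cells in DMEM/10% FBS, attached overnight, held 24 h at 21% O2/5% CO2. Drug added (0.5% DMSO vehicle) for 2 h, washed off, then 72 h further normoxic growth. Viability measured by 2 h alamarBlue conversion under normoxia.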

Carbonic anhydrase 12 = Carbonic anhydrase 12 (Homo sapiens, UniProt O43570); assay: Binding affinity to recombinant human carbonic anhydrase 12 after 15 mins by stopped-flow CO2 hydration assay
Carbonic anhydrase 12, sequence (O43570 whole entry): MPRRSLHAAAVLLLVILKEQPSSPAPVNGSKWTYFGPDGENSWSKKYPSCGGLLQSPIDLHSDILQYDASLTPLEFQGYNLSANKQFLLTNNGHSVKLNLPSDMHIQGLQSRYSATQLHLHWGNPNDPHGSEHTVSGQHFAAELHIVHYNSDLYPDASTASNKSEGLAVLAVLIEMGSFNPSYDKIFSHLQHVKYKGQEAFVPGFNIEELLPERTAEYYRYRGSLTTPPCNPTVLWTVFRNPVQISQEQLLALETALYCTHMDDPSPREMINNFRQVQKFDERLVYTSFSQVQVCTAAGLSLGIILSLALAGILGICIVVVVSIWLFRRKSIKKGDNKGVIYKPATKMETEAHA

Carbonic anhydrase 2 = Carbonic anhydrase 2 (Homo sapiens, UniProt P00918); assay: Binding affinity to recombinant human carbonic anhydrase 2 after 15 mins by stopped-flow CO2 hydration assay
MDCK [2] = assay: Cytotoxicity against MDCK cells expressing carbonic anhydrase 9 assessed as reduction in cell viability after 2 hrs under hypoxic condition by Alamar blue assay; format: functional, cell-based; details: Canis lupus familiaris
Outline: (§1)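 MDCK cells transfected with human CAIX (CAIX+) or scrambled control vector (CAIX−), in DMEM/10% FBS, seeded and attached overnight. Medium replaced with pre-equilibrated hypoxic DMEM (0.2% O2, 5% CO2) for 24 h. Compounds in DMSO (0.5%) added for 2 h, then washed off. Cells regrown 72 h in normoxia. Viability read by alamarBlue conversion for 2 h under normoxia.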

MDCK [3] = assay: Cytotoxicity against carbonic anhydrase 9 knockdown MDCK cells assessed as reduction in cell viability after 2 hrs under hypoxic condition by Alamar blue assay; format: cell-based; details: Canis lupus familiaris; outline: as §1
MDCK [4] = assay: Cytotoxicity against carbonic anhydrase 9 knockdown MDCK cells assessed as reduction in cell viability preincubated for 2 hrs followed by 72 hrs incubation under normoxic condition by Alamar blue assay; format: cell-based; details: Canis lupus familiaris
Carbonic anhydrase 1 = Carbonic anhydrase 1 (Homo sapiens, UniProt P00915); assay: Binding affinity to recombinant human carbonic anhydrase 1 after 15 mins by stopped-flow CO2 hydration assay
Carbonic anhydrase 1, sequence (P00915 whole entry): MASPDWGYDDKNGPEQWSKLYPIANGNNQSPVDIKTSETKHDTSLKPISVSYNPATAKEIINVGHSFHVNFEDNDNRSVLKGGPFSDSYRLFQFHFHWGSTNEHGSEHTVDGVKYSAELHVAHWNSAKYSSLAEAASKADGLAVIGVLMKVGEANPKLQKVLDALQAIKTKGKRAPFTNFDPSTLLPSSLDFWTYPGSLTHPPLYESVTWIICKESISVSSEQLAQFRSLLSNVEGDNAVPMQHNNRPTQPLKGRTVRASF

Carbonic anhydrase 9 = Carbonic anhydrase 9 (Homo sapiens, UniProt Q16790); assay: Binding affinity to recombinant human carbonic anhydrase 9 after 15 mins by stopped-flow CO2 hydration assay
MDCK [5] = assay: Cytotoxicity against carbonic anhydrase 9 knockdown MDCK cells assessed as reduction in cell viability after 72 hrs under normoxic condition by Alamar blue assay; format: cell-based; details: Canis lupus familiaris
MDCK [6] = assay: Cytotoxicity against carbonic anhydrase 9 knockdown MDCK cells assessed as reduction in cell viability after 72 hrs under hypoxic condition by Alamar blue assay; format: cell-based; details: Canis lupus familiaris
MDCK [7] = assay: Cytotoxicity against MDCK cells expressing carbonic anhydrase 9 assessed as reduction in cell viability after 72 hrs under hypoxic condition by Alamar blue assay; format: functional, cell-based; details: Canis lupus familiaris
MDCK [8] = assay: Cytotoxicity against MDCK cells expressing carbonic anhydrase 9 assessed as reduction in cell viability after 72 hrs under normoxic condition by Alamar blue assay; format: functional, cell-based; details: Canis lupus familiaris
MDCK [9] = assay: Cytotoxicity against MDCK cells expressing carbonic anhydrase 9 assessed as reduction in cell viability at 500 nM pretreated for 72 hrs followed by 72 hrs incubation under normoxic condition by Alamar blue assay; format: functional, cell-based; details: Canis lupus familiaris
Outline: (§2)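 MDCK cells transfected with human CAIX or scrambled vector, normoxia (21% O2, 5% CO2). ATR inhibitors in 0.5% DMSO for 72 h, medium replaced, cells grown a further 72 h. Viability from 2 h alamarBlue conversion in normoxia.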

MDCK [10] = assay: Cytotoxicity against carbonic anhydrase 9 knockdown MDCK cells assessed as reduction in cell viability at 500 nM pretreated for 1 hr followed by 4 Gy irradiation under anoxic condition by Alamar blue assay; format: cell-based, Canis lupus familiaris; details: dog, 0.5 µM
Outline: (§3)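 MDCK cells with or without CAIX, pre-exposed 24 h to anoxia (≤0.02% O2, 5% CO2, balance N2) in pre-equilibrated DMEM. ATR inhibitors in 0.5% DMSO added 1 h before 4 Gy X-irradiation. Exposure 72 h total, medium replaced, then 72 h normoxic regrowth. Viability by 2 h alamarBlue in normoxia.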

MDCK [11] = assay: Cytotoxicity against carbonic anhydrase 9 knockdown MDCK cells assessed as reduction in cell viability at 500 nM after 72 hrs under anoxic condition by Alamar blue assay; format: cell-based, Canis lupus familiaris; details: dog, 0.5 µM
Outline: (§4)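 MDCK CAIX+ or CAIX− cells, 24 h anoxic preincubation (≤0.02% O2, 5% CO2) in pre-equilibrated DMEM. ATR inhibitors (0.5% DMSO) applied for 72 h without irradiation, then washed off, and 72 h normoxic regrowth. Readout by 2 h alamarBlue conversion under normoxia.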

MDCK [12] = assay: Cytotoxicity against MDCK cells expressing carbonic anhydrase 9 assessed as reduction in cell viability at 500 nM pretreated for 1 hr followed by 4 Gy irradiation under anoxic condition by Alamar blue assay; format: functional, cell-based; details: Canis lupus familiaris; outline: as §3
MDCK [13] = assay: Cytotoxicity against MDCK cells expressing carbonic anhydrase 9 assessed as reduction in cell viability at 500 nM pretreated for 1 hr followed by 2 Gy irradiation under normoxic condition by Alamar blue assay; format: functional, cell-based; details: Canis lupus familiaris
Outline: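 MDCK CAIX+ cells (human CAIX transfected) under normoxia (21% O2, 5% CO2). ATR inhibitors in 0.5% DMSO added 1 h before X-irradiation with 2 Gy. Exposure 72 h total, medium replaced, then 72 h further growth. Viability by 2 h alamarBlue conversion in normoxia.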

MDCK [14] = assay: Cytotoxicity against MDCK cells expressing carbonic anhydrase 9 assessed as reduction in cell viability at 500 nM after 72 hrs under anoxic condition by Alamar blue assay; format: functional, cell-based; details: Canis lupus familiaris; outline: as §4
MDCK [15] = assay: Cytotoxicity against carbonic anhydrase 9 knockdown MDCK cells assessed as reduction in cell viability at 500 nM pretreated for 72 hrs followed by 72 hrs incubation under normoxic condition by Alamar blue assay; format: cell-based, Canis lupus familiaris; details: dog, 0.5 µM; outline: as §2
MDCK [16] = assay: Cytotoxicity against carbonic anhydrase 9 knockdown MDCK cells assessed as reduction in cell viability incubated for 24 hrs measured after 7 days under hypoxic condition by methylene blue staining based clonogenic survival assay; design: species or system Canis lupus familiaris; details: dog
Outline: (§5)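 Clonogenic assay: confluent, high-density MDCK CAIX+/CAIX− cells were exposed to drug for 24 h at 0.2% or 21% O2. Cells were then trypsinized and reseeded in triplicate at known numbers. Colonies grew 7 days and were fixed/stained with 0.4% methylene blue in 70% ethanol. Surviving fraction was normalized to 0.5% DMSO vehicle; three independent biological repeats.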

MDCK [17] = assay: Cytotoxicity against MDCK cells expressing carbonic anhydrase 9 assessed as reduction in cell viability incubated for 24 hrs measured after 7 days under hypoxic condition by methylene blue staining based clonogenic survival assay; format: functional; details: Canis lupus familiaris; outline: as §5
MDCK [18] = assay: Cytotoxicity against carbonic anhydrase 9 knockdown MDCK cells assessed as reduction in cell viability incubated for 24 hrs measured after 7 days under normoxic condition by methylene blue staining based clonogenic survival assay; design: species or system Canis lupus familiaris; details: dog; outline: as §5
MDCK [19] = assay: Cytotoxicity against MDCK cells expressing carbonic anhydrase 9 assessed as reduction in cell viability incubated for 24 hrs measured after 7 days under normoxic condition by methylene blue staining based clonogenic survival assay; format: functional; details: Canis lupus familiaris; outline: as §5
MDCK [20] = assay: Cytotoxicity against carbonic anhydrase 9 knockdown MDCK cells assessed as reduction in cell viability at 50 nM after 72 hrs under anoxic condition by Alamar blue assay; format: cell-based, Canis lupus familiaris; details: dog, 0.05 µM
Outline: (§6)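 ATR inhibitor without irradiation: MDCK CAIX+ or scrambled-control CAIX− cells were preconditioned 24 h at ≤0.02% O2 (anoxia) or 21% O2. Compound was added in 0.5% DMSO for 72 h, then washed off. Cells regrew 72 h under normoxia, followed by 2 h alamarBlue conversion. Viability is relative to control.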

MDCK [21] = assay: Cytotoxicity against carbonic anhydrase 9 knockdown MDCK cells assessed as reduction in cell viability at 50 nM pretreated for 1 hr followed by 4 Gy irradiation under anoxic condition by Alamar blue assay; format: cell-based, Canis lupus familiaris; details: dog, 0.05 µM
Outline: (§7)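 ATR inhibitor plus radiation: MDCK CAIX+/CAIX− cells were preconditioned 24 h under normoxia (21% O2) or anoxia (≤0.02% O2). Compound in 0.5% DMSO was added 1 h before X-irradiation, 2 Gy normoxic or 4 Gy anoxic. Total compound exposure was 72 h, then washout and 72 h normoxic regrowth. Readout was 2 h alamarBlue conversion, as relative viability.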

MDCK [22] = assay: Cytotoxicity against MDCK cells expressing carbonic anhydrase 9 assessed as reduction in cell viability at 50 nM pretreated for 1 hr followed by 4 Gy irradiation under anoxic condition by Alamar blue assay; format: functional, cell-based; details: Canis lupus familiaris; outline: as §7
MDCK [23] = assay: Cytotoxicity against MDCK cells expressing carbonic anhydrase 9 assessed as reduction in cell viability at 50 nM after 72 hrs under anoxic condition by Alamar blue assay; format: functional, cell-based; details: Canis lupus familiaris; outline: as §6
MDCK [24] = assay: Cytotoxicity against carbonic anhydrase 9 knockdown MDCK cells assessed as reduction in cell viability at 50 nM pretreated for 72 hrs followed by 72 hrs incubation under normoxic condition by Alamar blue assay; format: cell-based, Canis lupus familiaris; details: dog, 0.05 µM; outline: as §6
MDCK [25] = assay: Cytotoxicity against MDCK cells expressing carbonic anhydrase 9 assessed as reduction in cell viability at 50 nM pretreated for 72 hrs followed by 72 hrs incubation under normoxic condition by Alamar blue assay; format: functional, cell-based; details: Canis lupus familiaris; outline: as §6
MDCK [26] = assay: Cytotoxicity against MDCK cells expressing carbonic anhydrase 9 assessed as reduction in cell viability at 50 nM pretreated for 1 hr followed by 2 Gy irradiation under normoxic condition by Alamar blue assay; format: functional, cell-based; details: Canis lupus familiaris; outline: as §7

| Compound | Ki (Carbonic anhydrase 12) [µM] | Ki (Carbonic anhydrase 2) [µM] | Ki (Carbonic anhydrase 1) [µM] | Ki (Carbonic anhydrase 9) [µM] | IC50 (MDCK [5]) [µM] | IC50 (MDCK [6]) [µM] | IC50 (MDCK [7]) [µM] | IC50 (MDCK [8]) [µM] | further results |
| --- | --- | --- | --- | --- | --- | --- | --- | --- | --- |
| NS(=O)(=O)c1ccc(NC(=O)CCCc2ccc(N(CCCl)CCCl)cc2)cc1 | 0.689 | 0.009 | 0.073 | 0.172 | – | – | – | – | IC50 (MDCK [1]): 87 µM; IC50 (MDCK [2]): 95 µM; IC50 (MDCK [3]): 100 µM; IC50 (MDCK [4]): 100 µM |
| Cn1nnc2c(C(=O)NCc3ccc(S(N)(=O)=O)cc3)ncn2c1=O | – | – | – | 0.271 | > 1000 | > 1000 | > 1000 | > 1000 | – |
| Cn1nnc2c(C(=O)NCCc3ccc(S(N)(=O)=O)cc3)ncn2c1=O | – | – | – | 0.0371 | > 1000 | > 1000 | > 1000 | > 1000 | – |
| O=C(O)CCCc1ccc(N(CCCl)CCCl)cc1 [CHLORAMBUCIL] | > 50 | > 50 | > 50 | > 50 | – | – | – | – | IC50 (MDCK [1]): > 100 µM; IC50 (MDCK [2]): > 100 µM; IC50 (MDCK [3]): 100 µM; IC50 (MDCK [4]): 93 µM |
| CS(=O)(=O)c1ccc(-c2cnc(N)c(C(=O)Nc3ccccc3)n2)cc1 | > 50 | > 50 | > 50 | > 50 | – | – | – | – | Activity (MDCK [9]): Active; Activity (MDCK [10]): Non-Toxic; Activity (MDCK [11]): Toxic; Activity (MDCK [12]): Active; Activity (MDCK [13]): Active; Activity (MDCK [14]): Active; Activity (MDCK [15]): Toxic |
| Cn1nnc2c(C(=O)Nc3nnc(S(N)(=O)=O)s3)ncn2c1=O | – | – | – | 0.176 | > 1000 | > 1000 | > 1000 | > 1000 | – |
| Cn1nnc2c(C(N)=O)ncn2c1=O [TEMOZOLOMIDE] | > 50 | > 50 | > 50 | > 50 | 775 | 1000 | > 1000 | > 1000 | Activity (MDCK [16]): Toxic; Activity (MDCK [17]): Active; Activity (MDCK [18]): Toxic; Activity (MDCK [19]): Active |
| CNCc1ccc(-c2cc(-c3nc(-c4ccc(S(=O)(=O)C(C)C)cc4)cnc3NS(N)(=O)=O)on2)cc1 | > 50 | > 50 | > 50 | > 50 | – | – | – | – | Activity (MDCK [20]): Toxic; Activity (MDCK [21]): Non-Toxic; Activity (MDCK [22]): inactive; Activity (MDCK [23]): Active; Activity (MDCK [24]): Toxic; Activity (MDCK [25]): Active; Activity (MDCK [26]): inactive |

Source: ChEMBL document CHEMBL3992493, “New approach of delivering cytotoxic drugs towards CAIX expressing cells: A concept of dual-target drugs” (Eur J Med Chem, 2017)
